Here are results for two compounds from publication PMC10895701 (Nature structural & molecular biology, 2023).

For assay [1], the system named is WT hOCT1. Particulars: cited from earlier work.
Assay [2] concerns OCT1CS. As to the kind of experiment: 14C-metformin uptake in oocytes expressing OCT1CS. In kind it is cell-based.
Assay [3] has as its system OCT1CS. As to the kind of experiment: 3H-MPP+ uptake in X. laevis oocytes expressing OCT1CS. In kind it is cell-based. Particulars: 30 min uptake. An outline of the steps:
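Xenopus laevis oocytes injected with 30 ng cRNA, expressed 2–4 days at 17°C. Uptake of 3H-MPP+ (specific radioactivity 0.06 Ci/mmol) over a concentration series, 30 min uptake. Background corrected with water-injected oocytes; radioactivity counted. Kt fitted, reported ± s.e.m.; n=3 biologically independent replicates.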

Take `CN(C)C(=N)N=C(N)N` [metformin]: the “Kt for metformin, previous reports” value in assay [1] is 1 to 5 mM. Besides, the Kt for metformin in assay [2] is ~ 3 mM.
As to `C[n+]1ccc(-c2ccccc2)cc1` [MPP^+, 1-methyl-4-phenylpyridinium], in assay [3], the “Michaelis constant for transport (Kt) for MPP+ transport” value was ~ 50 μM.
